High-throughput results deposited in PubChem BioAssay by Broad Institute.
T cruzi HTS = inhibitors of intracellular Trypanosoma cruzi; intracellular Trypanosoma cruzi in host cells, plate reader; activity score (inhibition), % at 5.01 µM; 4.9% of 22,000 active; AID 651903; in the data active = activity score above about 55%;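 note: parasites and compound incubated about four days before reading; 0% = median of neutral control wells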
INS-1E rescue = rescue of cytokine-induced death in INS-1E beta cells | INS-1E cytokine-induced death, ATP luminescence, 48 h; normalised: neutral wells 0, positive control 100 | protection from cytokine-induced ATP loss, % at 10 µM | AID 488910 | 0.1% of 20,000 active;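 active = mean replicate protection from cytokine-induced ATP loss at least 50% and at least 75% of replicates each reaching 50%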
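Assay system: INS-1E rat insulinoma cells. Amount: 8000 cells per well. Medium: phenol-red-free RPMI with 5% fetal bovine serum. Reagent: IL-1β, TNF-α and IFN-γ cytokine mix. Doses: one compound concentration, pin transfer. Schedule: 48 h co-treatment, 10 min post-lysis read. Detection: CellTiter-Glo luminescence measuring cellular ATP.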
A1 apoptosis 2 = A1 inhibition read as caspase activation. MEF A1-2A-BIM cells, caspase-Glo luminescence, 3 h; percent of clofoctol response, DMSO zero. caspase activation, % (no concentration beside the values). 24,000 tested, under 10 active; in the data active = caspase activation above about 5.9%
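Material: A1-2A-BIM-expressing MEF cells. Buffer or medium: RPMI-1640 plus 10% FBS. Incubation: cells settled overnight, compound exposure 3 h at 37 °C, 5% CO2. Signal: Caspase-Glo 3/7 luminescence, 1 h at room temperature.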
The depositor's hits bear a star; ? = inconclusive; nt = not tested or not shown. This excerpt belongs to a sample that is enriched for hits.

SMILES	T cruzi HTS	INS-1E rescue	A1 apoptosis 2
C[C@@H]1CCCCO[C@@H](CN(C)Cc2ccc(C(=O)Nc3ccccc3N)cc2)[C@@H](C)CN([C@H](C)CO)C(=O)c2cc(NC(=O)Nc3ccc(F)cc3)ccc2O1	9	-3	nt
Cc1ccc(S(=O)(=O)N(C)C[C@@H]2Oc3ncc(C#Cc4ccccc4)cc3C(=O)N([C@H](C)CO)C[C@@H]2C)cc1	57*	-15	0
C[C@H]1CN([C@@H](C)CO)C(=O)c2cccc(NC(=O)Nc3ccc(C(F)(F)F)cc3)c2O[C@H]1CN(C)Cc1ccc(Oc2ccccc2)cc1	69*	-77	-2
C[C@H]1CN([C@@H](C)CO)C(=O)Cc2cc(NC(=O)C3CCCCC3)ccc2O[C@@H]1CN(C)Cc1ccc(Oc2ccccc2)cc1	59*	-29	nt
O=C(CCCCC(=O)N/N=C/c1ccc(CO)o1)NO	-7	0	0
CC(C)=CCC[C@H](C)C/C=N/NC(=O)CCCCCC(=O)NO	nt	nt	0
COc1cc(O)cc(OC)c1/C=N/NC(=O)CCCCCC(=O)Nc1ccccc1O	-7	6	1
O=C(N/N=C/[C@H](O)[C@H](O)[C@@H](O)[C@@H](O)CO)c1ccccc1O	-8	-6	0
C[C@H]1CN([C@@H](C)CO)C(=O)Cc2cc(NC(=O)C3CC3)ccc2O[C@@H]1CN(C)Cc1ccc(C(F)(F)F)cc1	74*	0	0
C[C@H](CO)N1C[C@H](C)[C@@H](CN(C)C(=O)Nc2ccc(C(F)(F)F)cc2)OCCCC[C@H](C)Oc2ccc(NS(=O)(=O)c3ccc(Cl)cc3)cc2C1=O	nt	nt	-2
COC(=O)CCCCCCC(=O)N/N=C\c1cccnc1Br	-4	8	0
C[C@H]1CN([C@@H](C)CO)C(=O)c2cccc(NC(=O)c3ccncc3)c2O[C@@H]1CN(C)Cc1ccc(-c2ccccc2)cc1	79*	-16	nt
COC(=O)CCCCCCC(=O)N/N=C/c1ccc[nH]1	-10	11	nt
CN(CCO)c1ccc(/C=N/NC(=O)c2cccc(C(=O)NO)c2)cc1	-3	-9	-1
O=C(N/N=C/c1cccc(OCCO)c1)c1ccccn1	-25	-39	-11
COc1ccc(CN(C)C[C@H]2Oc3ccc(NC(=O)CCN4CCOCC4)cc3C(=O)N([C@H](C)CO)C[C@H]2C)cc1	-27	12	nt
COc1ccc(S(=O)(=O)Nc2ccc3c(c2)C(=O)N([C@@H](C)CO)C[C@@H](C)[C@@H](CN(C)Cc2ccc(Cl)c(Cl)c2)O3)cc1	12	-25	1
C[C@@H]1CN([C@@H](C)CO)C(=O)Cc2cc(NC(=O)Cc3cn(C)c4ccccc34)ccc2O[C@@H]1CN(C)Cc1ccncc1	65*	-9	0
O=C(NO)c1cccc(C(=O)N/N=C/c2cc(O)ccc2[N+](=O)[O-])c1	-12	7	nt
C[C@H](CO)N1C[C@H](C)[C@H](CN(C)S(=O)(=O)c2ccc(F)cc2)Oc2ccc(NS(=O)(=O)c3ccc(F)cc3)cc2C1=O	68*	nt	1
Cc1ccc(S(=O)(=O)Nc2ccc3c(c2)CC(=O)N([C@H](C)CO)C[C@@H](C)[C@H](CN(C)Cc2ccc4c(c2)OCO4)O3)cc1	61*	0	1
COc1ccc(CN(C)C[C@@H]2Oc3ccc(NC(=O)Cc4cn(C)c5ccccc45)cc3CC(=O)N([C@H](C)CO)C[C@H]2C)cc1	65*	-8	0
C[C@H]1CN([C@@H](C)CO)C(=O)c2cccc(NC(=O)c3ccc(-c4nccs4)cc3)c2O[C@@H]1CN(C)Cc1ccc(Oc2ccccc2)cc1	31	5	0
COc1ccc(S(=O)(=O)Nc2ccc3c(c2)CC(=O)N([C@H](C)CO)C[C@@H](C)[C@@H](CN(C)S(=O)(=O)c2cccs2)O3)cc1	77*	-1	-1
O=C(O)CCCCCCC(=O)NN=C1CCCC1	-14	0	1
SMILES	T cruzi HTS	INS-1E rescue	A1 apoptosis 2
COc1ccc(CN(C)C[C@@H]2Oc3ccc(NC(=O)Cc4ccccc4)cc3CC(=O)N([C@H](C)CO)C[C@H]2C)cc1	54	9	-1
C[C@@H]1CCCCO[C@H](CN(C)S(=O)(=O)c2ccc(Cl)cc2)[C@H](C)CN([C@H](C)CO)C(=O)c2cc(NS(=O)(=O)c3ccc(Cl)cc3)ccc2O1	nt	nt	-2
C[C@@H]1CN([C@@H](C)CO)C(=O)c2cc(NC(=O)Nc3cccc4ccccc34)ccc2O[C@H]1CN(C)Cc1ccccc1	?	-15	nt
C[C@@H]1CN([C@H](C)CO)C(=O)Cc2cc(NS(=O)(=O)c3ccccc3)ccc2O[C@@H]1CN(C)Cc1ccc(Cl)c(Cl)c1	65*	-65	-1
Cc1noc(C)c1S(=O)(=O)N(C)C[C@@H]1Oc2ccc(NC(=O)Nc3ccc(C(F)(F)F)cc3)cc2CC(=O)N([C@H](C)CO)C[C@@H]1C	nt	nt	-1
COc1ccc(NC(=O)Nc2ccc3c(c2)CC(=O)N([C@H](C)CO)C[C@@H](C)[C@@H](CN(C)Cc2ccc(C(=O)Nc4ccccc4N)cc2)O3)cc1	66*	-8	1
Cc1cc(C(=O)Nc2cccc3c2O[C@H](CN(C)Cc2ccc(C(=O)Nc4ccccc4N)cc2)[C@H](C)CN([C@@H](C)CO)C3=O)n(C)n1	28	60*	nt
COC(=O)CCCCCCC(=O)N/N=C/c1ccc(Sc2nnc(C)n2C)o1	2	-2	nt
C[C@@H]1CCCCO[C@@H](CN(C)S(=O)(=O)c2ccc(Cl)cc2)[C@@H](C)CN([C@H](C)CO)C(=O)c2cc(NC(=O)Nc3ccc(C(F)(F)F)cc3)ccc2O1	51	-9	nt
C=CCOC(=O)[C@]12O[C@@]3(COC[C@H](c4ccccc4)N3C1=O)[C@H]1C(=O)N(c3ccccc3)C(=O)[C@H]12	nt	nt	-1
C[C@H]1CN([C@@H](C)CO)C(=O)c2cccc(NC(=O)c3nc4ccccc4s3)c2O[C@H]1CN(C)S(=O)(=O)c1ccc(Cl)cc1	36	2	0
COC(=O)CCCCCCC(=O)N/N=C/c1cc(OC)c(OC)cc1[N+](=O)[O-]	0	11	-1
C[C@@H]1CCCCO[C@@H](CN(C)Cc2ccccc2)[C@@H](C)CN([C@H](C)CO)C(=O)c2cc(NC(=O)Nc3ccc(C(F)(F)F)cc3)ccc2O1	71*	-40	nt
O=C(CCCCCCC(=O)N/N=C/c1ccc(O)cc1)NO	nt	nt	-2
C[C@H]1CN([C@@H](C)CO)C(=O)c2cccc(NC(=O)c3nc4ccccc4s3)c2O[C@H]1CN(C)Cc1ccc(Cl)c(Cl)c1	?	-8	nt
CCOc1cc(/C=N/NC(=O)CCCCCCC(=O)NO)ccc1O	nt	nt	0
C[C@@H]1CN([C@@H](C)CO)C(=O)c2cccc(NC(=O)C3CCCCC3)c2O[C@H]1CN(C)Cc1ccc(-c2ccccc2)cc1	71*	-39	nt
